The results in this text go back to ChEMBL document CHEMBL1124146, “Synthesis of the tumorigenic 3,4-dihydrodiol metabolites of dibenz[a,j]anthracene and 7,14-dimethyldibenz[a,j]anthracene” (1988).

Common to all, as to format: functional
The species named for assay [1] is Mus musculus. Nature of the assay: Compound was tested at a dose of 400 nmol for the skin tumor initiating activity expressed as percent of mice with papillomas. In a few lines:
(§1)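 The initiator was applied topically to the shaved skin in 0.2 mL peroxide-free THF; controls received THF only. After 2 weeks, 3.4 nmol TPA in 0.2 mL acetone was given twice weekly. Papillomas were recorded weekly, with random histology. Means were compared by Student's t test.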

For assay [2], the species on record is Mus musculus. The assay is described as follows: Compound was tested at a dose of 400 nmol for the skin tumor initiating activity expressed as papillomas per mouse. In a few lines: as §1
The species entered for assay [3] is Mus musculus. Nature of the assay: Compound was tested at a dose of 100 nmol for the skin tumor initiating activity expressed as percent of mice with papillomas. In a few lines:
as §1

Assay [4] is filed under the species Mus musculus. The assay is described as follows: Compound was tested at a dose of 100 nmol for the skin tumor initiating activity expressed as papillomas per mouse. In a few lines:
as §1

On to `O[C@H]1[C@H]2O[C@H]2c2c(ccc3cc4ccc5ccccc5c4cc23)[C@@H]1O`, for which the Activity in the assay listed under Mus musculus [1] came to 92%; in the assay listed under Mus musculus [2], 3.95.
On to `Cc1c2ccc3c(c2c(C)c2c1ccc1ccccc12)C=C[C@H](O)[C@H]3O`, for which the Activity in the assay listed under Mus musculus [3] came out at 93%; in the assay filed under Mus musculus [1] it was 100%; in the assay filed under Mus musculus [4], 9.9; in the assay listed under Mus musculus [2], 14.7.
Regarding `O[C@H]1C=Cc2c(ccc3cc4ccc5ccccc5c4cc23)[C@@H]1O`, the Activity in the assay listed under Mus musculus [1] came out at 39%; in the assay listed under Mus musculus [2], 0.65.
Consider `Cc1c2ccc3ccccc3c2c(C)c2c1ccc1ccccc12`, for which the Activity in the assay filed under Mus musculus [3] came out at 97%; in the assay filed under Mus musculus [1] it was 97%; in the assay filed under Mus musculus [4] it was 8.4; in the assay listed under Mus musculus [2] it was 17.3.
Turning to `c1ccc2c(c1)ccc1cc3ccc4ccccc4c3cc12` [DIBENZO[A,J]ANTHRACENE], the Activity worked out at 29% in the assay listed under Mus musculus [1] and 0.58 in the assay filed under Mus musculus [2].
